Experimental data taken from ChEMBL document CHEMBL2046422, “Structure-activity relationship of nonacidic quinazolinone inhibitors of human microsomal prostaglandin synthase 1 (mPGES 1)” (J Med Chem, 2012).

Experiments:
[1] = target: T1, Prostaglandin E synthase (Homo sapiens, UniProt O14684); assay: Inhibition of mPGES-1 derived from IL1beta and TNFalpha stimulated human HeLa cells microsomal fraction using PGH2 as substrate preincubated for 30 mins prior to substrate addition measured after 1 min by LC-MS/MS analysis
T1 sequence (O14684 whole entry): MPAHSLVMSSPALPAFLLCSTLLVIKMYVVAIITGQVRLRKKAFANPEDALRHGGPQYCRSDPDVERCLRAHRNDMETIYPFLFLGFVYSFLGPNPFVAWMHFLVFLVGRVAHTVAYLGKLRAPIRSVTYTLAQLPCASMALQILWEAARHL
Outline: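 Microsomes were pelleted by ultracentrifugation and resuspended in buffer with 2.5 mM GSH; protein was measured by Bradford. Screening used 1 μM final compound, and IC₅₀ (95% CI) came from increasing concentrations. PGE₂ was read by LC-MS/MS after solid-phase extraction with deuterated standards; n ≥ 3.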

[2] = target: T2, Prostaglandin E synthase (Mus musculus) (UniProt Q9JM51); assay: Inhibition of mPGES-1 derived from LPS stimulated mouse RAW264.7 cells microsomal fraction using PGH2 as substrate at 1 uM preincubated for 30 mins prior to substrate addition measured after 1 min by LC-MS/MS analysis relative to control
T2 sequence (whole entry): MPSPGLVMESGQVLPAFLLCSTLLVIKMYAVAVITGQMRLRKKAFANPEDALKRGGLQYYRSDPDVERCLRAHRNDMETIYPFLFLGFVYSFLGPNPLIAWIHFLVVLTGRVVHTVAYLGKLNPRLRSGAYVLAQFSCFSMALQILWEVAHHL
Outline: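 Microsomes came from RAW 264.7 cells stimulated with LPS for 16 h. They were prepared by sonication and ultracentrifugation in 0.1 M potassium phosphate, pH 7.4, with GSH and protease inhibitors, and resuspended with 2.5 mM GSH; protein was measured by Bradford. Compound was tested at the stated final concentration. PGE₂ was quantified by LC-MS/MS after solid-phase extraction with PGE₂-d₄/PGD₂-d₄ standards; SEM, n ≥ 3.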

[3] = target: T3, Prostaglandin G/H synthase 2 (Homo sapiens) (UniProt P35354); assay: Inhibition of human recombinant COX2-mediated PGE2 synthesis using PGH2 as substrate at 1 uM by LC-MS/MS analysis relative to control
T3 sequence (whole entry): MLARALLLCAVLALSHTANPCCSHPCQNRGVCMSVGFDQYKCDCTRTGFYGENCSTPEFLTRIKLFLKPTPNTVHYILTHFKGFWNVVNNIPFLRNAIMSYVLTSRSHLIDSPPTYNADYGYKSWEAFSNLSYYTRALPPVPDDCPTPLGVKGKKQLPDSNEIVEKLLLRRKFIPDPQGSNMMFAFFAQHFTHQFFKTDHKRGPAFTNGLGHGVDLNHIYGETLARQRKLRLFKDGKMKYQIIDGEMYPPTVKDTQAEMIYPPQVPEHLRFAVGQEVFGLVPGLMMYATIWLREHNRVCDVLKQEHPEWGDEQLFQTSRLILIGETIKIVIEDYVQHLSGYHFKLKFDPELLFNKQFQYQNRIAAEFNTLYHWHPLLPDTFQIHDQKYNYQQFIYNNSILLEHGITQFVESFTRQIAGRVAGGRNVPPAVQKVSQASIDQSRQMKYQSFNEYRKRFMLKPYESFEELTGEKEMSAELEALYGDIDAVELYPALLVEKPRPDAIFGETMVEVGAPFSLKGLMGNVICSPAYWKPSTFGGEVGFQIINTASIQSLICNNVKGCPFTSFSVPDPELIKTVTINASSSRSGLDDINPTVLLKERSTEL
Outline: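 Direct enzyme test with a COX inhibitor screening kit, run per the kit protocol: COX-1 was ovine, COX-2 human recombinant. […] Prostaglandins were quantified by LC-MS/MS after solid-phase extraction. Mean of n ≥ 3.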

[4] = target: Prostaglandin G/H synthase 1 (Homo sapiens) (UniProt P23219); assay: Inhibition of COX1 in human whole blood assessed as residual PGD2 level at 10 uM after 1 hr by LC-MS/MS analysis relative to control
Outline: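 Human venous blood was drawn without additives, and compound was added. Samples clotted at 37 °C for 1 h; negative controls were chilled on ice at once. After 5 min on ice, plasma was separated at 4 °C. It was mixed with H₃PO₄, EDTA, BHT and deuterated internal standards, then put through solid-phase extraction. TXB₂ and PGD₂ were measured by LC-MS/MS, relative to vehicle-treated blood.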

[5] = target: T3, Prostaglandin G/H synthase 2 (Homo sapiens); assay: Inhibition of COX2 in LPS-stimulated human whole blood assessed as residual PGE2 level at 100 uM preincubated for 15 mins prior to LPS-stimulation measured after 24 hrs by LC-MS/MS analysis relative to control
Outline: (§1)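 Human whole blood received compound in DMSO plus acetylsalicylic acid (10 μg/mL) to block COX-1, 15 min at 37 °C. LPS (10 μg/mL final) in autologous plasma was added to induce COX-2/mPGES-1, and blood was incubated 24 h at 37 °C. Samples were chilled on ice 5 min, and plasma prostaglandins were extracted by solid-phase extraction and quantified by LC-MS/MS. Values are relative to vehicle.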

[6] = target: T4, 5-lipoxygenase/FLAP (Homo sapiens) (UniProt P09917+P20292); assay: Inhibition of 5-lipoxygenase/FLAP in calcium ionophore-stimulated human whole blood assessed as residual LTB4 level at 10 uM preincubated for 15 mins prior to calcium ionophore-stimulation measured after 15 mins by LC-MS/MS analysis; format: protein-complex assay
Outline: (§2)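 Heparinized human whole blood (500 μL) was preincubated with compound for 15 min at 37 °C. It was then stimulated with 20 μM calcium ionophore A23187 in autologous plasma for 15 min at 37 °C and chilled on ice for 5 min. Plasma was collected by centrifugation at 4 °C. Eicosanoids were recovered by liquid–liquid extraction with deuterated internal standards and quantified by LC-MS/MS (MRM). Levels are relative to vehicle-treated blood.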

[7] = target: T3, Prostaglandin G/H synthase 2 (Homo sapiens); assay: Inhibition of COX2 in LPS-stimulated human whole blood assessed as residual PGF2alpha level at 100 uM preincubated for 15 mins prior to LPS-stimulation measured after 24 hrs by LC-MS/MS analysis relative to control; outline: as §1
[8] = target: T4, 5-lipoxygenase/FLAP (Homo sapiens); assay: Inhibition of 5-lipoxygenase/FLAP in calcium ionophore-stimulated human whole blood assessed as residual 12(s)HETE level at 10 uM preincubated for 15 mins prior to calcium ionophore-stimulation measured after 15 mins by LC-MS/MS analysis; format: protein-complex assay; outline: as §2
[9] = target: T4, 5-lipoxygenase/FLAP (Homo sapiens); assay: Inhibition of 5-lipoxygenase/FLAP in calcium ionophore-stimulated human whole blood assessed as 5(s)HETE level at 10 uM preincubated for 15 mins prior to calcium ionophore-stimulation measured after 15 mins by LC-MS/MS analysis; format: protein-complex assay; parameters: scale not given: the % may be the effect or the level left; outline: as §2
[10] = target: T4, 5-lipoxygenase/FLAP (Homo sapiens); assay: Inhibition of 5-lipoxygenase/FLAP in calcium ionophore-stimulated human whole blood assessed as residual 15(s)HETE level at 10 uM preincubated for 15 mins prior to calcium ionophore-stimulation measured after 15 mins by LC-MS/MS analysis; format: protein-complex assay; outline: as §2
[11] = target: T4, 5-lipoxygenase/FLAP (Homo sapiens); assay: Inhibition of 5-lipoxygenase/FLAP in calcium ionophore-stimulated human whole blood assessed as residual (+/-)11HETE level at 10 uM preincubated for 15 mins prior to calcium ionophore-stimulation measured after 15 mins by LC-MS/MS analysis; format: protein-complex assay; outline: as §2

Chain of Prostaglandin G/H synthase 1 (Homo sapiens) (P23219 whole entry): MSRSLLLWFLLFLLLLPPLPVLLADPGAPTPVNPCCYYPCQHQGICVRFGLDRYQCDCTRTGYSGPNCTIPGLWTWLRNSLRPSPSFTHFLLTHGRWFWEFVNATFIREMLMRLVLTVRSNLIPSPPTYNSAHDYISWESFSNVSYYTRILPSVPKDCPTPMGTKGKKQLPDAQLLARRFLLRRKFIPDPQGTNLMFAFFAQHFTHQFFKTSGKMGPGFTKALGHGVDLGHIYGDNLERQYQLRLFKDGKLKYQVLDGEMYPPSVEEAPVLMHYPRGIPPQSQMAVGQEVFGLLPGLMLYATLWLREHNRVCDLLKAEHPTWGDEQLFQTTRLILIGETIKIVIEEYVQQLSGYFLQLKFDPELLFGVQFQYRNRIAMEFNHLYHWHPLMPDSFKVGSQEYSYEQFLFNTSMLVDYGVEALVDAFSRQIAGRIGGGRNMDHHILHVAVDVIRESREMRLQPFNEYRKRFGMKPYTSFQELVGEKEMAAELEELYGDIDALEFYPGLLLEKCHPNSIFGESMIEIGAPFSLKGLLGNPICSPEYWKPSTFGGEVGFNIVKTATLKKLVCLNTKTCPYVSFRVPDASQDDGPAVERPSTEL

IC50 [1] [nM] | inhibition [2] [%] | inhibition [3] [%] | Activity [4] [%] | Activity [5] [%] | Activity [6] [%] | Activity [7] [%] | Activity [8] [%] | Activity [9] [%] | Activity [10] [%] | Activity [11] [%] | SMILES
210 | 15.3 | 2.5 | 91.7 | 50 | 70.9 | 92.5 | 85.5 | 67.8 | 80 | 77 | CCCc1nc2ccc(NC(=O)c3ccccc3Cl)cc2c(=O)n1Cc1ccc(-c2cccc(OC)c2)cc1
260 | 6 | < 0 | 128 | 53 | 72.7 | 93.8 | 88.9 | 74.4 | 83.4 | 86.5 | CCCc1nc2ccc(NC(=O)c3ccccc3C)cc2c(=O)n1Cc1cccc(Cl)c1
360 | 9.5 | < 0 | 86.5 | 37.4 | 93.7 | 81.3 | 92.8 | 92 | 90.3 | 71.6 | CCCc1nc2ccc(NC(=O)c3ccccc3Cl)cc2c(=O)n1Cc1cccc(Cl)c1
370 | -8.7 | < 0 | 89.4 | 54.7 | 94.1 | 97 | 123 | 92.1 | 111 | 123 | CCCc1nc2ccc(NC(=O)c3c(F)cccc3Cl)cc2c(=O)n1Cc1cccc(Cl)c1
 | 12.4 | < 0 | 96.1 | 174 | 151 | 234 | 93.2 | 157 | 93.8 | 85.2 | CCCc1nc2ccc(NC(=O)c3ccccc3Cl)cc2c(=O)n1Cc1ccc(-c2ccc(Cl)cc2)cc1
130 | 8.4 | 6.7 | 98.5 | 51.2 | 83 | 94.2 | 80 | 79 | 83.1 | 76.8 | CCCc1nc2ccc(NC(=O)c3ccccc3Cl)cc2c(=O)n1Cc1ccc(-c2cccc(Cl)c2)cc1
220 | 11.8 | 5.8 | 84.9 | 52.1 | 71.9 | 92.6 | 110 | 74.8 | 94.2 | 84.8 | CCCc1nc2ccc(NC(=O)c3ccccc3Cl)cc2c(=O)n1Cc1ccc(-c2ccccc2)cc1
